Experiment: Antioxidant activity assessed as hydroxyl radical scavenging rate at 1 g/L relative to control
Format: functional
In short: (§1)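 Hydroxyl radical scavenging was read as absorbance of the reaction solution at 510 nm by a fixed reaction time method. Derivatives were tested at 0.2–1.2 g/L, with sesamol as positive control. Values are means ± SD from at least eight independent experiments, each in triplicate (n = 3), with t-tests (p < 0.05).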

| SMILES | Activity [%] |
| --- | --- |
| O=c1oc2ccc3c(c2c2c(Cl)cccc12)OCO3 | 87.4 |
| O=C(Oc1ccc2c(c1)OCO2)c1ccccc1Cl | 77.5 |

Experiment: Antioxidant activity assessed as superoxide anion radical scavenging rate at 0.2 g/L relative to control
Format: functional
In short: (§2)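 Pyrocatechol autoxidation in weak alkaline medium produces a coloured intermediate and superoxide anion; the intermediate absorbs maximally at 320 nm. Scavenging rate was measured at 0.2–1.2 g/L, with sesamol as positive control. Values are means ± SD from at least eight independent experiments, each in triplicate (n = 3), with t-tests (p < 0.05).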

| SMILES | Activity [%] |
| --- | --- |
| O=c1oc2ccc3c(c2c2c(Cl)cccc12)OCO3 | 15.2 |
| O=C(Oc1ccc2c(c1)OCO2)c1ccccc1Cl | 13.3 |

Experiment: Antioxidant activity assessed as superoxide anion radical scavenging rate at 1 g/L relative to control
Format: functional
In short: as §2

| SMILES | Activity [%] |
| --- | --- |
| O=c1oc2ccc3c(c2c2c(Cl)cccc12)OCO3 | 87.4 |
| O=C(Oc1ccc2c(c1)OCO2)c1ccccc1Cl | 76.5 |

Experiment: Antioxidant activity assessed as superoxide anion radical scavenging rate at 0.4 g/L relative to control
Format: functional
In short: as §2

| SMILES | Activity [%] |
| --- | --- |
| O=c1oc2ccc3c(c2c2c(Cl)cccc12)OCO3 | 34.8 |
| O=C(Oc1ccc2c(c1)OCO2)c1ccccc1Cl | 30.5 |

Experiment: Antioxidant activity assessed as superoxide anion radical scavenging rate at 1.2 g/L relative to control
Format: functional
In short: as §2

| SMILES | Activity [%] |
| --- | --- |
| O=c1oc2ccc3c(c2c2c(Cl)cccc12)OCO3 | 88.3 |
| O=C(Oc1ccc2c(c1)OCO2)c1ccccc1Cl | 77.2 |

Experiment: Antioxidant activity assessed as hydroxyl radical scavenging rate at 0.8 g/L relative to control
Format: functional
In short: as §1

| SMILES | Activity [%] |
| --- | --- |
| O=c1oc2ccc3c(c2c2c(Cl)cccc12)OCO3 | 83.2 |
| O=C(Oc1ccc2c(c1)OCO2)c1ccccc1Cl | 73.8 |

Experiment: Antioxidant activity assessed as reduction in lipid peroxidation by measuring antiperoxide-index at 0.2 g/L by thiobarbituric acid method relative to control
Format: functional
Set-up: scale not given: the % may be the effect or the level left
In short: (§3)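 Anti-lipid-peroxidation (antiperoxide index, %) was tested at 0.2–1.2 g/L, with sesamol as positive control. Values are means ± SD from at least eight independent experiments, each in triplicate (n = 3), with t-tests (p < 0.05).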

| SMILES | Activity [%] |
| --- | --- |
| O=c1oc2ccc3c(c2c2c(Cl)cccc12)OCO3 | 16 |
| O=C(Oc1ccc2c(c1)OCO2)c1ccccc1Cl | 14.2 |

Experiment: Antioxidant activity assessed as reduction of potassium ferricyanide trivalent iron into potassium ferrocyanide bivalent iron and ferrous iron by measuring eliminate efficiency at 1.2 g/L relative to control
Format: functional
Set-up: scale not given: the % may be the effect or the level left
In short: (§4)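 Reducing capacity was read as absorbance at 700 nm, where higher absorbance means greater reducing ability. Tested at 0.2–1.2 g/L against sesamol as positive control. Values are means from at least eight independent experiments, each in triplicate (n = 3), with t-tests (p < 0.05).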

| SMILES | Activity [%] |
| --- | --- |
| O=c1oc2ccc3c(c2c2c(Cl)cccc12)OCO3 | 93.6 |
| O=C(Oc1ccc2c(c1)OCO2)c1ccccc1Cl | 85.6 |

Experiment: Antioxidant activity assessed as reduction of potassium ferricyanide trivalent iron into potassium ferrocyanide bivalent iron and ferrous iron by measuring eliminate efficiency at 0.4 g/L relative to control
Format: functional
Set-up: scale not given: the % may be the effect or the level left
In short: as §4

| SMILES | Activity [%] |
| --- | --- |
| O=c1oc2ccc3c(c2c2c(Cl)cccc12)OCO3 | 38.2 |
| O=C(Oc1ccc2c(c1)OCO2)c1ccccc1Cl | 34.9 |

Experiment: Antioxidant activity assessed as reduction of potassium ferricyanide trivalent iron into potassium ferrocyanide bivalent iron and ferrous iron by measuring eliminate efficiency at 0.2 g/L relative to control
Format: functional
Set-up: scale not given: the % may be the effect or the level left
In short: as §4

| SMILES | Activity [%] |
| --- | --- |
| O=c1oc2ccc3c(c2c2c(Cl)cccc12)OCO3 | 15.9 |
| O=C(Oc1ccc2c(c1)OCO2)c1ccccc1Cl | 14.6 |

Experiment: Antioxidant activity assessed as superoxide anion radical scavenging rate at 0.6 g/L relative to control
Format: functional
In short: as §2

| SMILES | Activity [%] |
| --- | --- |
| O=c1oc2ccc3c(c2c2c(Cl)cccc12)OCO3 | 66.2 |
| O=C(Oc1ccc2c(c1)OCO2)c1ccccc1Cl | 57.9 |

Experiment: Antioxidant activity assessed as reduction in lipid peroxidation by measuring antiperoxide-index at 0.6 g/L by thiobarbituric acid method relative to control
Format: functional
Set-up: scale not given: the % may be the effect or the level left
In short: as §3

| SMILES | Activity [%] |
| --- | --- |
| O=c1oc2ccc3c(c2c2c(Cl)cccc12)OCO3 | 69 |
| O=C(Oc1ccc2c(c1)OCO2)c1ccccc1Cl | 61.4 |

Experiment: Antioxidant activity assessed as superoxide anion radical scavenging rate at 0.8 g/L relative to control
Format: functional
In short: as §2

| SMILES | Activity [%] |
| --- | --- |
| O=c1oc2ccc3c(c2c2c(Cl)cccc12)OCO3 | 79.4 |
| O=C(Oc1ccc2c(c1)OCO2)c1ccccc1Cl | 69.5 |

Experiment: Antioxidant activity assessed as reduction of potassium ferricyanide trivalent iron into potassium ferrocyanide bivalent iron and ferrous iron by measuring eliminate efficiency at 1 g/L relative to control
Format: functional
Set-up: scale not given: the % may be the effect or the level left
In short: as §4

| SMILES | Activity [%] |
| --- | --- |
| O=c1oc2ccc3c(c2c2c(Cl)cccc12)OCO3 | 92.7 |
| O=C(Oc1ccc2c(c1)OCO2)c1ccccc1Cl | 84.7 |

Experiment: Antioxidant activity assessed as hydroxyl radical scavenging rate at 1.2 g/L relative to control
Format: functional
In short: as §1

| SMILES | Activity [%] |
| --- | --- |
| O=c1oc2ccc3c(c2c2c(Cl)cccc12)OCO3 | 88.2 |
| O=C(Oc1ccc2c(c1)OCO2)c1ccccc1Cl | 78.2 |

Experiment: Antioxidant activity assessed as reduction in lipid peroxidation by measuring antiperoxide-index at 0.4 g/L by thiobarbituric acid method relative to control
Format: functional
Set-up: scale not given: the % may be the effect or the level left
In short: as §3

| SMILES | Activity [%] |
| --- | --- |
| O=c1oc2ccc3c(c2c2c(Cl)cccc12)OCO3 | 38.4 |
| O=C(Oc1ccc2c(c1)OCO2)c1ccccc1Cl | 34.1 |

Experiment: Antioxidant activity assessed as reduction in lipid peroxidation by measuring antiperoxide-index at 0.8 g/L by thiobarbituric acid method relative to control
Format: functional
Set-up: scale not given: the % may be the effect or the level left
In short: as §3

| SMILES | Activity [%] |
| --- | --- |
| O=c1oc2ccc3c(c2c2c(Cl)cccc12)OCO3 | 82.8 |
| O=C(Oc1ccc2c(c1)OCO2)c1ccccc1Cl | 73.7 |

Experiment: Antioxidant activity assessed as hydroxyl radical scavenging rate at 0.4 g/L relative to control
Format: functional
In short: as §1

| SMILES | Activity [%] |
| --- | --- |
| O=c1oc2ccc3c(c2c2c(Cl)cccc12)OCO3 | 38.7 |
| O=C(Oc1ccc2c(c1)OCO2)c1ccccc1Cl | 34.4 |

Experiment: Antioxidant activity assessed as hydroxyl radical scavenging rate at 0.2 g/L relative to control
Format: functional
In short: as §1

| SMILES | Activity [%] |
| --- | --- |
| O=c1oc2ccc3c(c2c2c(Cl)cccc12)OCO3 | 16.1 |
| O=C(Oc1ccc2c(c1)OCO2)c1ccccc1Cl | 14.2 |

Experiment: Antioxidant activity assessed as reduction in lipid peroxidation by measuring antiperoxide-index at 1 g/L by thiobarbituric acid method relative to control
Format: functional
Set-up: scale not given: the % may be the effect or the level left
In short: as §3

| SMILES | Activity [%] |
| --- | --- |
| O=c1oc2ccc3c(c2c2c(Cl)cccc12)OCO3 | 91.1 |
| O=C(Oc1ccc2c(c1)OCO2)c1ccccc1Cl | 81.1 |

Experiment: Antioxidant activity assessed as hydroxyl radical scavenging rate at 0.6 g/L relative to control
Format: functional
In short: as §1

| SMILES | Activity [%] |
| --- | --- |
| O=c1oc2ccc3c(c2c2c(Cl)cccc12)OCO3 | 69.3 |
| O=C(Oc1ccc2c(c1)OCO2)c1ccccc1Cl | 61.5 |

Experiment: Antioxidant activity assessed as reduction in lipid peroxidation by measuring antiperoxide-index at 1.2 g/L by thiobarbituric acid method relative to control
Format: functional
Set-up: scale not given: the % may be the effect or the level left
In short: as §3

| SMILES | Activity [%] |
| --- | --- |
| O=c1oc2ccc3c(c2c2c(Cl)cccc12)OCO3 | 93.8 |
| O=C(Oc1ccc2c(c1)OCO2)c1ccccc1Cl | 83.5 |

Experiment: Antioxidant activity assessed as reduction of potassium ferricyanide trivalent iron into potassium ferrocyanide bivalent iron and ferrous iron by measuring eliminate efficiency at 0.8 g/L relative to control
Format: functional
Set-up: scale not given: the % may be the effect or the level left
In short: as §4

| SMILES | Activity [%] |
| --- | --- |
| O=c1oc2ccc3c(c2c2c(Cl)cccc12)OCO3 | 84.3 |
| O=C(Oc1ccc2c(c1)OCO2)c1ccccc1Cl | 77 |

Experiment: Antioxidant activity assessed as reduction of potassium ferricyanide trivalent iron into potassium ferrocyanide bivalent iron and ferrous iron by measuring eliminate efficiency at 0.6 g/L relative to control
Format: functional
Set-up: scale not given: the % may be the effect or the level left
In short: as §4

| SMILES | Activity [%] |
| --- | --- |
| O=c1oc2ccc3c(c2c2c(Cl)cccc12)OCO3 | 72.6 |
| O=C(Oc1ccc2c(c1)OCO2)c1ccccc1Cl | 66.4 |

— ChEMBL document CHEMBL4673330, “Preparations and antioxidant activities of sesamol and it's derivatives” (Bioorg Med Chem Lett, 2021)
